{"source": "paper PMC11066147", "about": "(Heliyon, 2024)", "key": {"[1]": {"system": "clients from E. coli JM109 cells", "assay": "co-affinity assay coupled to LC-MS, clients from E. coli JM109", "format": "binding", "outline": "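Pull-down bait was His-tagged Hsp70 (wild type or linker-swap variant), immobilised on cobalt resin in TBS (10 mM Tris-HCl pH 7.5, 50 mM NaCl, 10 mM imidazole) for 4 h at 4 °C, then washed 5×. E. coli JM109 lysate (prey) was added overnight at 4 °C, followed by 5 washes. Elution used 290 mM imidazole. Eluates were run on silver-stained SDS-PAGE; unique bands were excised and identified by LC-MS.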"}, "[2]": {"system": "clients from E. coli ΔdnaK52 cells", "assay": "co-affinity assay coupled to LC-MS, clients from E. coli ΔdnaK52", "format": "binding"}, "DnaK": {"target": "DnaK (Escherichia coli, UniProt P0A6Y8)", "sequence (P0A6Y8 whole entry)": "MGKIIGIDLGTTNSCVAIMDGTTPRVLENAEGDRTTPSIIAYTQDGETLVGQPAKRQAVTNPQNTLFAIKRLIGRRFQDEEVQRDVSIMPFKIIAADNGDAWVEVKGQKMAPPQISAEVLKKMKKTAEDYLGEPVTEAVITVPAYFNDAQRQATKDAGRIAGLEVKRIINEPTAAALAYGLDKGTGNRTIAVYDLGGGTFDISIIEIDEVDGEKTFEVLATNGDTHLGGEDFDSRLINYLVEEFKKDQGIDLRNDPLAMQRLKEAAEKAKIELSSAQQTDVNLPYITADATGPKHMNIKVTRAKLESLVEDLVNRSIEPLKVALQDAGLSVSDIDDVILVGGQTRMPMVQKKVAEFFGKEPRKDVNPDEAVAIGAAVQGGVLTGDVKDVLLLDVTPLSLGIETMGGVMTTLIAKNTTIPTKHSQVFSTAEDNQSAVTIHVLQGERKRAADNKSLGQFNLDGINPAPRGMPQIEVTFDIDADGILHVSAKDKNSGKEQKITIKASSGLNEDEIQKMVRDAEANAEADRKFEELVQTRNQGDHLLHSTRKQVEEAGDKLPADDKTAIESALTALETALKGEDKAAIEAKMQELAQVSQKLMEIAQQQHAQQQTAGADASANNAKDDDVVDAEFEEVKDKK", "conditions": "SPR; presence of ATP"}, "proteins": {"system": "proteins", "conditions": "ref [33]; cited from earlier work"}, "PfHsp70-1 [3]": {"target": "T1, PfHsp70-1 (Plasmodium falciparum, UniProt Q8IB24)", "T1 sequence (Q8IB24 1-677)": "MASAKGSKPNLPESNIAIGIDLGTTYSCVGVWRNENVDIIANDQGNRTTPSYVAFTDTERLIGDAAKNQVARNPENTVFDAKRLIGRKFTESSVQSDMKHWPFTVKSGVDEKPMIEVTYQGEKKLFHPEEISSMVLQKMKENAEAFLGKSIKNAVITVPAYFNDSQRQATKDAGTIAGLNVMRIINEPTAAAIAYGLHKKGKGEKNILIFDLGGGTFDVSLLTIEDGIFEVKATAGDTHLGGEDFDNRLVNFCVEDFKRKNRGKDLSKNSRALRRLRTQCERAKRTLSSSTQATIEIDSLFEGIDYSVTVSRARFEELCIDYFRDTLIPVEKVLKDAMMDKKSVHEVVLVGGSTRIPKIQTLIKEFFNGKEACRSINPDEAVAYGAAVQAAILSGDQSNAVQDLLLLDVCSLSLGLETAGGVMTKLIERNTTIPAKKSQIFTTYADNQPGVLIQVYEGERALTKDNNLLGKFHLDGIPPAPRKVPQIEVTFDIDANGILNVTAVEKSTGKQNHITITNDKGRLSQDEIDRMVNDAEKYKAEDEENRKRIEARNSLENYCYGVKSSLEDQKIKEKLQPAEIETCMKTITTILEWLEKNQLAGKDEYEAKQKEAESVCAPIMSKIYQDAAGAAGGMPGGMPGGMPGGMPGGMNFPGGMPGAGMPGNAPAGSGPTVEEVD", "conditions": "previous study, ref [10], cited from earlier work"}, "PfHsp70-z": {"target": "T2, PfHsp70-z (Plasmodium falciparum, UniProt Q8IC01)", "T2 sequence (Q8IC01 1-873)": "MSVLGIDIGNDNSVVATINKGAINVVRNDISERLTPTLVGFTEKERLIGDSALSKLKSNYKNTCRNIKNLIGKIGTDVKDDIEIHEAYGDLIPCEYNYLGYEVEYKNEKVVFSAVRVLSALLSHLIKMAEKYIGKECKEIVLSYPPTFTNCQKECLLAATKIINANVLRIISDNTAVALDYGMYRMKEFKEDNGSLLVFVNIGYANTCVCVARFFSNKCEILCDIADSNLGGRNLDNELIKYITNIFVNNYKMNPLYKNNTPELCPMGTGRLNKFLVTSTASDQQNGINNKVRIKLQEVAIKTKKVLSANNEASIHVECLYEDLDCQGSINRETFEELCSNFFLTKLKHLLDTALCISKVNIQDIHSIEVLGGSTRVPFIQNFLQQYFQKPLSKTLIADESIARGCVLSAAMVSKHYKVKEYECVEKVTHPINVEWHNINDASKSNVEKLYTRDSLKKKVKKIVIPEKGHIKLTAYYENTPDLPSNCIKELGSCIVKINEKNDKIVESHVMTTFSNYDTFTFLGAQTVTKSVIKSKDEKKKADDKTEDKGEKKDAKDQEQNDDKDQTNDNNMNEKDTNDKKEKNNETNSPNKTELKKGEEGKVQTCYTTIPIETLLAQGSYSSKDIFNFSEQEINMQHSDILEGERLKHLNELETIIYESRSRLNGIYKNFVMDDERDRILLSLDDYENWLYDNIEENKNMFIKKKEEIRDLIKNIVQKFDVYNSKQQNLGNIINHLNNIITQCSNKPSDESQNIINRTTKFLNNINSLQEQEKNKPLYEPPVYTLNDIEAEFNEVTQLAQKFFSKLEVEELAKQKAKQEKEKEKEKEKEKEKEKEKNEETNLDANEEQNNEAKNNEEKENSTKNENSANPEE", "conditions": "previous study, ref [10], cited from earlier work"}, "PfHsp70-1 [4]": {"target": "T1, PfHsp70-1", "assay": "SPR self-association, immobilised ligand PfHsp70-1", "format": "binding"}}, "note": "Entries after “also recorded” stand apart in the source; their conditions may differ.", "data": [{"substance": "DnaK: E. coli Hsp70, recombinant", "values": [{"measurement": "association with CH60/GroEL", "setting": "[1]", "value": "not with DnaK"}, {"measurement": "pI of a further group of clients", "setting": "[1]", "value": "around 9.5"}, {"measurement": "pI of majority of clients", "setting": "[1]", "value": "5.5–6.0"}, {"measurement": "pI of some unique clients", "setting": "[1]", "value": "above 10"}, {"measurement": "size of most clients", "setting": "[1]", "value": "around 50 kDa"}, {"measurement": "number of unique clients", "setting": "[1]; unique relative to the other chaperone", "value": 41, "unit": "clients"}, {"measurement": "association with CH60/GroEL", "setting": "[2]", "value": "associated with DnaK within the E. coli ΔdnaK52 cell background"}, {"measurement": "number of clients bound", "setting": "[2]", "value": 110, "unit": "clients"}, {"measurement": "size of another prominent client cluster", "setting": "[2]", "value": "above 100 kDa"}, {"measurement": "effect of ATP on self-association", "setting": "DnaK", "value": "promoted by ATP"}, {"measurement": "number of aggregation-prone (unstable) clients", "setting": "proteins", "value": "~180", "unit": "proteins"}]}, {"substance": "GFRLLLMYRF", "values": [{"measurement": "effect of nucleotide on peptide affinity", "setting": "PfHsp70-1 [3]", "value": "regulated by ADP/ATP"}, {"measurement": "effect of nucleotide on peptide binding", "setting": "PfHsp70-z", "value": "nucleotide independent"}]}, {"substance": "GFRNNNMYRF", "values": [{"measurement": "effect of nucleotide on peptide affinity", "setting": "PfHsp70-1 [3]", "value": "regulated by ADP/ATP"}, {"measurement": "peptide preference", "setting": "PfHsp70-1 [3]; vs GFRLLLMYRF", "value": "preferentially bind to the Asp-enriched peptide"}, {"measurement": "effect of nucleotide on peptide binding", "setting": "PfHsp70-z", "value": "nucleotide independent"}, {"measurement": "peptide preference", "setting": "PfHsp70-z; vs GFRLLLMYRF", "value": "preferentially bind to the Asp-enriched peptide"}]}, {"substance": "PfHsp70-1: canonical cytosolic Hsp70 chaperone of Plasmodium falciparum, recombinant", "values": [{"measurement": "self-association without nucleotide vs ADP", "setting": "PfHsp70-1 [4]", "value": "comparable affinity in the absence of nucleotide and in the presence of ADP"}, {"measurement": "effect of ATP on self-association", "setting": "PfHsp70-1 [4]; ATP vs apo- or ADP-states", "value": "tenfold increase; also recorded: promoted by ATP"}]}]}
